Results on 1 compound are retold here after ChEMBL document CHEMBL3769342, “Supramolecular Inhibition of Neurodegeneration by a Synthetic Receptor” (ACS Med Chem Lett, 2015).

Active and inactive are the calls of the source. The calls are words filed in the database; no cut-off is given here.

The nature of data set [1]: Binding affinity to MPTP at 0.5 equivalents of compound by 1H NMR analysis.
A short description of data set [2]: Binding affinity to MPP+ by ESI-MS analysis.
For data set [3], the species on record is Danio rerio. The data set can be described thus: Neurotoxicity in zebrafish larvae assessed as swimming distance at 100 uM incubated for 5 days measured for 45 mins by automated video tracking system based method (reference value: 3773.21 +/- 386.24 cm). Type of data set: ADME, organism-based. The note with it: in vivo.
The species named for data set [4] is Danio rerio. Kind of data set: Neuroprotective activity against MPTP-induced locomotion defeciency in zebrafish larvae assessed as swimming distance at 100 uM incubated for 5 days measured for 45 mins by automated video tracking system based method (reference value: 1368.76 +/- 404.62 cm). Type of data set: functional.
The nature of data set [5]: Binding affinity to MPP+ assessed as upfield shift resonance at 1.2 equivalents of compound by 1H NMR analysis.
A short description of data set [6]: Binding affinity to MPTP by ESI-MS analysis.
Data set [7] in a line: Binding affinity to MPTP in PBS buffer solution at pH 7.4 by UV-vis titration method. The procedure, abridged:
(§1)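 UV-vis titration in 0.01 M PBS, pH 7.4: host added in increasing amounts to the guest solution. Guest absorbance followed at 242 nm, plotted against host concentration and fitted by nonlinear least squares to a 1:1 model to give Ka.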

The species entered for data set [8] is Danio rerio. The data set can be described thus: Neurotoxicity in zebrafish model of MPTP-induced tyrosine hydroxylase defeciency assessed as phenotypic changes at 100 uM after 48 hrs by immunofluorescence assay. Format: organism-based. Conditions: in vivo.
Data set [9] can be described thus: Binding affinity to MPTP assessed as upfield shift resonance at 1.2 equivalents of compound by 1H NMR analysis.
The nature of data set [10]: Neurotoxicity in zebrafish larvae assessed as tyrosine hydroxylase viability in neuron at 100 uM after 48 hrs by immunofluorescence assay relative to control. Format: organism-based, Danio rerio. The note with it: tyrosine hydroxylase-positive neurons, read-out: Activity.
For data set [11], the species on record is Danio rerio. The data set can be described thus: Neuroprotective activity against MPTP-induced tyrosine hydroxylase deficiency in zebrafish larval brain assessed as tyrosine hydroxylase viability in neuron at 100 uM after 48 hrs by immunofluorescence assay (reference value: 49.93 +/- 5.26%). Format: functional.
Data set [12] can be described thus: Binding affinity to MPP+ in PBS buffer solution at pH 7.4 by UV-vis titration method. The procedure, abridged:
as §1

Consider `O=C1N2CN3C(=O)N4CN5C(=O)N6CN7C(=O)N8CN9C(=O)N%10CN%11C(=O)N%12CN%13C(=O)N%14CN1[C@H]1[C@@H]2N2CN%15C(=O)N(CN%16C(=O)N(CN%17C(=O)N(CN%18C(=O)N(CN%19C(=O)N(CN%20C(=O)N(CN1C2=O)[C@H]%14[C@@H]%20%13)[C@H]%12[C@@H]%19%11)[C@H]%10[C@@H]%189)[C@H]8[C@@H]%177)[C@H]6[C@@H]%165)[C@H]4[C@@H]%153`, for which the result in data set [1], in data set [2], in [5] and in [6] was Active. For the same compound, the Activity was 4167.89 cm in the data set filed under Danio rerio [3]; 3487.02 cm in the data set filed under Danio rerio [4]; “Non-toxic” in the data set filed under Danio rerio [8]; < 1 ppm in [9]; 79.44% in the data set listed under Danio rerio [11]. The Ka was 4.8 ×10⁴ /M in [7] and 1.05 ×10⁵ /M in [12]. Besides, in data set [10], the viability at 48 h, 100 µM worked out at 91%.
